Screening results as filed in PubChem.
Shown are actives, neighbours in structure and some others; about 3.7% of the full set was active somewhere.
hERG protect: hERG (human) protection from proarrhythmic block | Q12809 | CHO-hERG, FluxOR thallium flux, dofetilide IC70 present | activation (rescue from dofetilide block), less the hit threshold, % at 10 µM | 0.51% of 310,000 active;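 active = activation above the mean of controls blocked by dofetilide plus 5 SD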;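 also: thallium influx through hERG after potassium depolarization seen as dye fluorescence rise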
Target sequence (Q12809 whole entry, looked up): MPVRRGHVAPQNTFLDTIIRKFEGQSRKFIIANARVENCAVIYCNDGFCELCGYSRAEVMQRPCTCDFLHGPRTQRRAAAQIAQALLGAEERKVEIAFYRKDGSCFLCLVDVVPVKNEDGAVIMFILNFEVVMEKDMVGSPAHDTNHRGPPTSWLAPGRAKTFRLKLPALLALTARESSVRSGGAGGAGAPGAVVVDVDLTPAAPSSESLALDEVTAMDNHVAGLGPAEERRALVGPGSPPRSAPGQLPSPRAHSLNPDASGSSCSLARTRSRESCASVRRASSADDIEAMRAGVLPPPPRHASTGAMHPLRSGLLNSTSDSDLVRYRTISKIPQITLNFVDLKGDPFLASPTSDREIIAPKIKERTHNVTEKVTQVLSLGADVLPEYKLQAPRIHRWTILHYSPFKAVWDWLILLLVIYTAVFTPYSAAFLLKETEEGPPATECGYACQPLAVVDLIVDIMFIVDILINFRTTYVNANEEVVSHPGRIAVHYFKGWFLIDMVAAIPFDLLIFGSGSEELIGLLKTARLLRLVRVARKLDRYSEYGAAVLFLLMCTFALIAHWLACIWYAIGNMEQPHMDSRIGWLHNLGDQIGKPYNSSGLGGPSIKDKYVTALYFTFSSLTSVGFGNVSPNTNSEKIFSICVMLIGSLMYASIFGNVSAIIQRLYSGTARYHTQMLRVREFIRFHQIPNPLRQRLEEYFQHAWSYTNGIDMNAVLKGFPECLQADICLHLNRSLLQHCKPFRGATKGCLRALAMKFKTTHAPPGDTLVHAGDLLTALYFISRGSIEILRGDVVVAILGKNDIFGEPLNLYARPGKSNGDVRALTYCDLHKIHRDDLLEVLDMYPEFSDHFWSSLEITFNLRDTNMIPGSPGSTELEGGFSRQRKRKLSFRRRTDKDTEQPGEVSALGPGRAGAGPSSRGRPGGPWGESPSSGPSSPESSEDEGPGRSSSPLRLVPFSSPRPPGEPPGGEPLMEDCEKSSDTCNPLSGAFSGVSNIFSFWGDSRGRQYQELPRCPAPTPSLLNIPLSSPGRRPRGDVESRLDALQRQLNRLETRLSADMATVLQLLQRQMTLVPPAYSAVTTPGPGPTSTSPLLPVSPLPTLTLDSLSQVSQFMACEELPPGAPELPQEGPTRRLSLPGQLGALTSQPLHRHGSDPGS
KCNQ1 inh: inhibitors of human KCNQ1 potassium channel; 1.3% of 310,000 active; B-score at 10 µM; P51787; CHO-K1 KCNQ1, FluxOR thallium flux fluorescence; hits give high values;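 active = compounds whose thallium flux B-score, printed positive for inhibition, exceeds three library SD while starting fluorescence stays within three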;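 also: channel opened by potassium depolarization with thallium stimulus after 20 min compound exposure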
KCNQ1 act: potentiators or activators of human KCNQ1 potassium channel; B-score at 10 µM; 0.35% of 310,000 active; CHO-K1 KCNQ1, thallium flux FluxOR fluorescence; hits give high values; P51787; AID 2648;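 active = fluorescence ratio B-score, a plate-corrected score, at least three library SD, with initial intensity B-score within 5 SD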
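Test system: CHO-K1 cells stably expressing KCNQ1 / Medium: assay buffer / Also added: depolarizing K+/Tl+ stimulus, K2SO4 and Tl2SO4 each 12.5 mM in 5x stock / Incubation: 90 min dye loading and 20 min compound exposure, both at room temperature / Signal: thallium influx via FluxOR fluorescence, kinetic imaging / Evaluation: B score of baseline-normalized fluorescence ratio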
KCNK9 inh: inhibitors of human KCNK9 two-pore domain potassium channel | Q9NPC2 | HEK293 KCNK9, FluxOR thallium flux fluorescence; hits give low values | B-score at 10 µM | 1.2% of 310,000 active | AID 488922;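 active = ratio B-score over 3 SD below the library mean, with starting fluorescence within 5 SD of its mean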;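 also: negative B-score means less thallium flux so channel inhibition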
KCNK3 inh: human KCNK3 channel inhibition, primary screen; O14649; CHO-KCNK3 thallium flux, FluxOR fluorescence; hits give low values; B-score at 10 µM; 0.84% of 340,000 active; AID 602410;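 active = B-score under library mean minus 4 SD, starting fluorescence ratio at most library mean plus 5 SD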;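 also: more negative B-score means stronger inhibition of thallium flux through KCNK3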
Kir21 inh: Kir2.1 (mouse) channel inhibition; AID 1672; HEK293-Kir2.1, FluxOR thallium flux fluorescence; hits give low values; 0.85% of 310,000 active; B-score at 10 µM; P35561;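 active = fluorescence ratio B-score at or below minus 3 SD of library scores, with starting-brightness B-score within 2 SD, cut at about -4.2 in these data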;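 also: channel flux triggered by added potassium and thallium sulfate stimulus; B-score of peak minus minimum fluorescence over baseline after thallium stimulus; more negative B-score means stronger Kir2.1 block with less thallium influx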
KCNK3 inh conf: human KCNK3 channel inhibition, confirmation assay. shares compounds with KCNK3 inh. 99% of 2,400 active. ratio percent of control, % at 10 µM. CHO-KCNK3 thallium flux, FluxOR fluorescence; 0% buffer, 100% carvedilol maximal block;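 active = ratio percent of control, averaged over triplicates, above buffer control mean plus 5 SD, cut at about 64% in these data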;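 also: ratio is the fluorescence rise from min to max over baseline after thallium stimulus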
KCNK3 noninduced: activity in cells without induced KCNK3 expression; shares compounds with KCNK3 inh; non-induced KCNK3 parental cells, FluxOR thallium flux; hits give low values; thallium flux ratio (lower = more inhibition) at 10 µM; 40% of 2,400 active; AID 651747;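 active = thallium flux ratio, averaged over three wells, more than 5 SD below the buffer control mean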;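 also: host cells are CHO cells without KCNK3 induction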
A number is an active result; – = inactive; · = no result shown.

SMILES | hERG protect | KCNQ1 inh | KCNQ1 act | KCNK9 inh | KCNK3 inh | Kir21 inh | KCNK3 inh conf | KCNK3 noninduced
Cc1ccccc1OCc1nc2ccccc2n1C | – | – | – | – | – | – | · | ·
Cc1nn(C(C)(C)C)c(OC(=O)c2cccs2)c1Sc1ccccc1 | – | – | – | -8.1 | -12 | – | 101 | –
CC(=O)N1CCN(C(=O)c2ccc3c(c2)OCCO3)CC1 | – | – | – | – | – | – | · | ·
S=C(NCCc1ccccc1)Nc1ccc(Nc2ccccc2)cc1 | – | – | – | – | -9.3 | – | 126 | 0.13
FC(F)(F)COc1ccc(-c2nnc(SCc3ccccc3)o2)cn1 | – | – | – | – | – | – | · | ·
Cc1cc(C)c(S(=O)(=O)c2ccccc2)c(OC(=O)c2c(F)cccc2F)n1 | – | – | – | – | – | – | · | ·
CCCC(=O)c1c[nH]c(C(=O)NCCc2ccccn2)c1 | – | – | – | – | -10.8 | – | 70.0 | –
CS(=O)(=O)c1ccc(C(=O)Nc2nc(-c3ccco3)c(-c3ccco3)s2)cc1 | · | · | · | · | – | · | · | ·
Cn1c(SCC(=O)Nc2ccccc2)nc2ccccc2c1=O | – | – | – | – | – | – | · | ·
CCOC(=O)c1cccc(N2C(=O)C3C(C2=O)C2C=CC3C23CC3)c1 (stereo not drawn) | – | – | – | – | -18 | – | 92 | –
CCc1ccc2[nH]c(=O)c(CN(Cc3ccc4c(c3)OCO4)Cc3nnnn3C3CCCC3)cc2c1 | – | – | – | – | -8.7 | – | 128 | 0.13
Cc1nnc(SCC(=O)Nc2cc(C(N)=O)cc(C(N)=O)c2)n1-c1ccccc1 | – | – | – | – | – | – | · | ·
CC(/C=N/NC(=O)c1ccccc1F)=C\c1ccccc1 | – | – | – | – | – | – | · | ·
COCCN(C(=O)c1ccco1)c1nc(-c2ccccc2)cs1 | – | – | – | – | -10 | – | 92 | 0.15
O=C(Nc1cccc(/C=C/c2ccccn2)c1)c1cc(Cl)ccn1 | – | – | – | – | -9.4 | – | 109 | –
CN(C(=S)Nc1ccc(F)cc1)C(c1ccccc1)c1ccccc1 | – | – | – | – | -10.8 | – | 115.3 | –
N#Cc1cc2cc3ccccc3nc2n2c(=O)c3ccccc3nc12 | – | – | – | – | -9.6 | – | 122 | 0.12
Oc1ccccc1-c1nc(N2CCN(Cc3ccccc3)CC2)c2ccccc2n1 | – | – | – | -7.1 | -12 | – | 100 | –
O=C(COC(=O)CCN1C(=O)C2CC=CCC2C1=O)Nc1ccc(Cl)cc1F (stereo not drawn) | · | · | · | · | – | · | · | ·
O=C(N/N=C/c1ccc[nH]1)c1ccccc1O | – | – | – | – | -9 | – | 81 | –
CCc1c(C)nc2cc(-c3ccc(OC)c(OC)c3)nn2c1N1CCCC1 | – | – | – | – | -9.63 | – | 109.0 | –
N#CCc1nn2c(-c3ccccc3)ccnc2c1C#N | – | – | – | – | – | – | · | ·
Cc1ccc(-c2nc(NC(=O)c3cc(C(C)(C)C)nn3C)sc2C)cc1Cl | – | 10 | – | – | -9.19 | – | 96.3 | 0.143
Cc1ccc(NC(=O)C2CCC(CNC(=O)[C@@H]3Cc4ccccc4CN3)CC2)c(C)c1 (stereo partly drawn) | – | – | – | – | – | – | · | ·
Cc1ccc(NC(=O)Nc2cccn(Cc3c(F)cccc3Cl)c2=O)cc1 | – | – | – | – | – | – | · | ·
SMILES | hERG protect | KCNQ1 inh | KCNQ1 act | KCNK9 inh | KCNK3 inh | Kir21 inh | KCNK3 inh conf | KCNK3 noninduced
CCCC(CCC)C(=O)Nc1cccc(-c2cn3c(n2)SCC3)c1 | – | – | – | – | -8.7 | – | 99 | –
COc1cccc(/C=C2\SC(=O)N(CCC(=O)N3CCCCC3CCO)C2=O)c1 (stereo not drawn) | – | – | – | – | -11 | – | 78 | –
O=[N+]([O-])c1ccc(S(=O)(=O)Nc2nc3ccccc3nc2Nc2ccccc2)cc1 | – | – | – | – | -11 | – | 107 | –
O=C(c1cc(-c2cccc(O)c2)on1)N1CCCCCC1 | – | – | – | – | -11 | – | 68 | –
CCOC(=O)c1c(N)sc2c1CCSC2 | – | – | – | – | -9.6 | – | 72 | –
O=[N+]([O-])c1ccc(Nc2c3ccccc3nc3ccccc23)cc1 | – | – | – | – | -12 | – | 120 | 0.15
Cc1ccc(OCc2cc(C(=O)N3CCN(c4ccccc4)CC3)no2)cc1C | – | – | – | – | – | – | · | ·
CCCn1ncc(CN2CCCC(C(=O)c3cccc(OC(C)C)c3)C2)c1C (stereo not drawn) | – | – | – | – | – | – | · | ·
N#Cc1ccc(C(=O)N2CCN(C(=O)C3CCCO3)CC2)cc1 (stereo not drawn) | · | · | · | · | – | · | · | ·
CCOC(=O)CNC(=S)N(Cc1ccco1)Cc1ccccc1Cl | – | – | – | – | -10.2 | – | 124.3 | –
CCSc1ccc([C@@H]2[C@@H]3C(=O)N(CC)C(=O)[C@@H]3[C@]3(C(=O)OC)CCCN23)cc1 | – | – | – | – | – | – | · | ·
Cc1csc(SCC(=O)c2cc(C)n(Cc3cccs3)c2C)n1 | – | – | – | – | -9.5 | – | 132.7 | 0.139
N#Cc1ccc(-c2nc3cc(Cl)ccc3c(=O)n2O)cc1 | – | – | – | – | – | – | · | ·
COC(C(=O)Nc1ccnn1C1CCN(Cc2nccs2)CC1)c1ccccc1 (stereo not drawn) | – | – | – | – | – | – | · | ·
O=C(Nc1cccc2cccnc12)c1ccc(Cl)cc1 | – | – | – | – | -8.9 | – | 103 | –
O=C(CN1CCCN(S(=O)(=O)c2ccc(F)cc2)CC1)Nc1cccc(F)c1 | – | – | – | -6.7 | -12 | – | 92 | –
Cc1ccc(C)c(OCC(=O)Nc2ccccc2N2CCCC2)c1 | – | – | – | – | -10 | – | 104 | –
COc1ccc(S(=O)(=O)Oc2ccc3cccc(N)c3c2)cc1 | – | – | – | – | -9.07 | – | 101.3 | –
Cc1ccc(-c2nn(-c3ccccc3)cc2/C=C2\SC(=S)N(CC(=O)O)C2=O)cc1 | – | – | – | – | – | – | · | ·
Cc1cc(C)nc(N/C(=N\S(=O)(=O)Cc2ccccc2)Nc2cccc(Cl)c2C)n1 | – | – | – | – | – | – | · | ·
O=C(c1ccc2c(c1)OCO2)C1CCCN(C(=O)NCc2ccccc2)C1 (stereo not drawn) | – | – | – | – | – | – | · | ·
CCN(CC)CCCNc1nc(SC)nc2sc3c(c12)CCN(C)C3 | – | – | – | – | · | – | · | ·
Cc1cc(C)c2nc(-c3cccnc3)cc(C(=O)NC(C)c3cnn(C)c3C)c2c1 (stereo not drawn) | – | – | – | – | -9.2 | – | 111 | 0.16
COc1ccc(S(=O)(=O)N2CCSC2c2ccccc2)cc1 (stereo not drawn) | – | – | – | – | – | – | · | ·
